Reference: ChEMBL document CHEMBL1145325, “p38 MAP kinase inhibitors. Part 3: SAR on 3,4-dihydropyrimido[4,5-d]pyrimidin-2-ones and 3,4-dihydropyrido[4,3-d]pyrimidin-2-ones” (Bioorg Med Chem Lett, 2006)

Columns and labels:
[1] = target: Voltage-gated L-type calcium channel (Homo sapiens, UniProt Q13936+Q13698+Q01668+O60840); assay: Binding affinity to DLZ binding site of calcium channel; type: protein assay
Homo sapiens [2] = organism: Homo sapiens; assay: Inhibition of LPS-stimulated TNFalpha release in human whole blood; type: functional, organism-based
THP-1 [3] = assay: Inhibition of LPS-stimulated TNFalpha release in human THP1 cells; type: functional, cell-based
Procedure, shortened: (§1)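 THP-1 cells at 2.5 · 10⁶/mL suspended in a PBS-based medium. Compound added in DMSO, then LPS. Incubated 4 h at 37 °C under CO₂. TNF-α in the supernatant measured by sandwich ELISA, with anti-human TNF-α as the capture antibody.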

[4] = target: Mitogen-activated protein kinase 14 (Homo sapiens, UniProt Q16539); assay: Inhibition of p38alpha
[5] = target: Voltage-gated inwardly rectifying potassium channel KCNH2 (Homo sapiens, UniProt Q12809); assay: Binding affinity to iKr potassium channel
[6] = Oral bioavailability in rat; type: ADME, organism-based; conditions: in vivo
Homo sapiens [7] = organism: Homo sapiens; assay: Inhibition of LPS-stimulated TNFalpha release in human whole blood upto 15 uM; type: functional, organism-based
THP-1 [8] = assay: Inhibition of LPS-stimulated TNFalpha release in human THP1 cells upto 15 uM; type: functional, cell-based; procedure, shortened: as §1
[9] = Half life in rat; type: ADME, organism-based; conditions: in vivo

Chain of Voltage-gated inwardly rectifying potassium channel KCNH2 (Q12809 whole entry): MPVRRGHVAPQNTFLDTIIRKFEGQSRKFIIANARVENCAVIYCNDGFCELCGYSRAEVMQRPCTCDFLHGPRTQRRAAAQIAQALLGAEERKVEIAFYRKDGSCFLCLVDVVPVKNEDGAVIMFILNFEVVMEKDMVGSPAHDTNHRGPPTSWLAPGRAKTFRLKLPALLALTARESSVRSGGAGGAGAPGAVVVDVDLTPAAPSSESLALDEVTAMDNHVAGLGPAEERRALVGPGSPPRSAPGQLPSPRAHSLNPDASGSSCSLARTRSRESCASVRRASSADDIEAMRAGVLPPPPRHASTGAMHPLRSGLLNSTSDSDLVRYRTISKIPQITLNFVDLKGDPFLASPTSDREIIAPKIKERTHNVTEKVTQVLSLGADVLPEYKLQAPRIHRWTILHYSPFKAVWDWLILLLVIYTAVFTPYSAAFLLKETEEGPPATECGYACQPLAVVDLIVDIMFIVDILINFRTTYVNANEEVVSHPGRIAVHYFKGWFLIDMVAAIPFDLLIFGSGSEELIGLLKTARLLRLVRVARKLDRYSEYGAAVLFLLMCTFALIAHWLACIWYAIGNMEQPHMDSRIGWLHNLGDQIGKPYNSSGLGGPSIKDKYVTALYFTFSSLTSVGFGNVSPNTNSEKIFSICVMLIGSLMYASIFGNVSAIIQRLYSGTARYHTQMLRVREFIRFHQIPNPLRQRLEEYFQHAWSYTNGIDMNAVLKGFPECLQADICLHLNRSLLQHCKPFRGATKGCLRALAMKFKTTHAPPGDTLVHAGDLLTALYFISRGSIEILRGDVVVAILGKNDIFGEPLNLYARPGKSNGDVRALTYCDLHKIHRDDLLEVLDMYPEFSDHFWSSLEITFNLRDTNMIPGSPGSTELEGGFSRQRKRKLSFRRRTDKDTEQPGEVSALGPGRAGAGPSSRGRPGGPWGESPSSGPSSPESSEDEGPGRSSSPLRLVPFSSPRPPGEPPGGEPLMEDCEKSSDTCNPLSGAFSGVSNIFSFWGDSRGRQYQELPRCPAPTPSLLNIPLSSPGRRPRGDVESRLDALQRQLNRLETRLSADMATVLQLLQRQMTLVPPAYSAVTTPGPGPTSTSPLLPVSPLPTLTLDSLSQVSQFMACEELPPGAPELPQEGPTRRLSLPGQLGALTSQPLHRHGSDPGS
Chain of Mitogen-activated protein kinase 14 (Q16539 whole entry): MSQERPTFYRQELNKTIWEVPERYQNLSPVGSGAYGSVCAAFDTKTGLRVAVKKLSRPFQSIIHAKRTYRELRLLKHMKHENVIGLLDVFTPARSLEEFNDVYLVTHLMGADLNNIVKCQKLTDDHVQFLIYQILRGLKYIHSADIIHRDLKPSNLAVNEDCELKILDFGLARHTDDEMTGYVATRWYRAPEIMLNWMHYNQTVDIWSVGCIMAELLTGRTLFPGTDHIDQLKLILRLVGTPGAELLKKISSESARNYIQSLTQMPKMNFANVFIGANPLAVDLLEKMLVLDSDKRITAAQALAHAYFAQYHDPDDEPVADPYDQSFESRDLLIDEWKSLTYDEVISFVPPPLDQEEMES

Structure (SMILES) | Activity [1] [µM] | IC50 (Homo sapiens [2]) [nM] | IC50 (THP-1 [3]) [nM] | IC50 [4] [nM] | Activity [5] [µM] | bioavailability [6] [%] | IC50 (Homo sapiens [7]) | IC50 (THP-1 [8]) | half-life [9] [h]
CC(C)(C)CNc1nc(-c2ccccc2Cl)c2c(n1)N(c1c(Cl)cccc1Cl)C(=O)NC2 | > 30 | 1000 | 21 | 0.8 | 10 |  |  |  | 
CN(C)CCN1CCN(c2nc(-c3ccc(Cl)cc3Cl)c3c(n2)N(c2c(Cl)cccc2Cl)C(=O)NC3)CC1 | 0.22 | 42 | 22 | 1 |  | 3 |  |  | 
CC(C)Nc1nc(-c2ccccc2Cl)c2c(n1)N(c1c(Cl)cccc1Cl)C(=O)NC2 | 10 |  | 38 | 1.1 | 4.5 |  | Not Active |  | 
CN(C)c1nc(-c2ccccc2Cl)c2c(n1)N(c1c(Cl)cccc1Cl)C(=O)NC2 | > 10 |  |  | 3 | 6 |  | Not Active | Not Active | 
CC(C)N1CCC(Nc2nc(-c3ccccc3Cl)c3c(n2)N(c2c(Cl)cccc2Cl)C(=O)NC3)CC1 | 3.3 | 15 | 1 | 0.6 | 6.4 | 24 |  |  | 2
CN1C2CCC1CC(Nc1nc(-c3ccccc3Cl)c3c(n1)N(c1c(Cl)cccc1Cl)C(=O)NC3)C2 (stereo not drawn) | 2.2 | 17 | 2.6 | 0.5 | 8.9 |  |  |  | 
CC1(C)CC(Nc2nc(-c3ccccc3Cl)c3c(n2)N(c2c(Cl)cccc2Cl)C(=O)NC3)CC(C)(C)N1 | 1.2 | 38 | 2.6 | 0.7 | 4.5 |  |  |  | 
O=C1NCc2c(-c3ccccc3Cl)cc(O)cc2N1c1c(Cl)cccc1Cl |  |  |  | 2 |  |  |  |  | 
O=C1NCc2c(-c3ccccc3Cl)nc(N3CCOCC3)nc2N1c1c(Cl)cccc1Cl | 6 |  | 500 | 2 |  |  | Not Active |  | 
O=C1NCc2c(-c3ccccc3Cl)nc(NC3CN4CCC3CC4)nc2N1c1c(Cl)cccc1Cl (stereo not drawn) | 1.3 | 360 | 34 | 1.2 | 5.8 |  |  |  | 
CNc1nc(-c2ccccc2Cl)c2c(n1)N(c1c(Cl)cccc1Cl)C(=O)NC2 | 10 | 850 | 22 | 2 | 6.4 |  |  |  | 
CN(C)CCN1CCN(c2nc(-c3ccccc3Cl)c3c(n2)N(c2c(Cl)cccc2Cl)C(=O)NC3)CC1 | 1.7 | 100 | 2.3 | 0.5 | 3.8 |  |  |  | 
Nc1nc(-c2ccccc2Cl)c2c(n1)N(c1c(Cl)cccc1Cl)C(=O)NC2 | 9.2 | 2000 | 81 | 5.3 |  | 100 |  |  | 1.1
C[C@@H]1CN(c2nc(-c3ccc(Cl)cc3Cl)c3c(n2)N(c2c(Cl)cccc2Cl)C(=O)NC3)C[C@H](C)O1 | 6 |  | 500 | 2 | 5 |  | Not Active |  | 
O=C1NCc2c(-c3ccc(F)cc3F)cc(C3CCNCC3)cc2N1c1c(Cl)cccc1Cl |  | 10 |  |  |  |  |  |  | 
CN(C)CCNc1nc(-c2ccc(Cl)cc2Cl)c2c(n1)N(c1c(Cl)cccc1Cl)C(=O)NC2 | 1 | 32 | 20 | 5.6 | 0.5 |  |  |  | 
CC(C)N1CCC(c2cc(-c3ccc(F)cc3F)c3c(c2)N(c2c(Cl)cccc2Cl)C(=O)NC3)CC1 |  | 20 |  | 0.2 |  |  |  |  | 
O=C1NCc2c(-c3ccccc3Cl)nc(O)nc2N1c1c(Cl)cccc1Cl | 7 |  | 170 | 4 | 4.6 |  | Not Active |  | 
CS(=O)(=O)c1nc(-c2ccccc2Cl)c2c(n1)N(c1c(Cl)cccc1Cl)C(=O)NC2 | > 10 |  | 500 | 4.2 | 9 |  | Not Active |  | 
O=C1NCc2c(-c3ccccc3Cl)nc(NN3CCOCC3)nc2N1c1c(Cl)cccc1Cl | 7 | 1000 | 99 | 4 | 6.9 |  |  |  | 
Nc1cc(-c2ccccc2Cl)c2c(c1)N(c1c(Cl)cccc1Cl)C(=O)NC2 |  |  |  | 6 |  |  |  |  | 
CC(C)N1CCC(c2cc3c(c(-c4ccccc4Cl)n2)CNC(=O)N3c2c(Cl)cccc2Cl)CC1 |  |  |  |  |  | 18 |  |  | 2.1
O=C1NCc2c(-c3ccccc3Cl)nc(N3CCc4[nH]ncc4C3)nc2N1c1c(Cl)cccc1Cl | > 30 | 500 | 28 | 1.9 | 10 |  |  |  | 
CN(C)CCOc1nc(-c2ccccc2Cl)c2c(n1)N(c1c(Cl)cccc1Cl)C(=O)NC2 | 8.8 | 250 | 21 | 4.2 | 10 |  |  |  | 
CC(C)N1CCN(c2nc(-c3ccc(Cl)cc3Cl)c3c(n2)N(c2c(Cl)cccc2Cl)C(=O)NC3)CC1 | 0.7 | 1940 | 330 | 20 | 0.2 |  |  |  | 
CSc1nc(-c2ccccc2Cl)c2c(n1)N(c1c(Cl)cccc1Cl)C(=O)NC2 | 6 |  | 700 | 10 |  |  | Not Active |  | 
COCCNc1nc(-c2ccc(Cl)cc2Cl)c2c(n1)N(c1c(Cl)cccc1Cl)C(=O)NC2 | > 10 | 270 | 97 | 2 | 3 |  |  |  | 
